Measured values pooled from the literature.
Lines come from different studies, so protocols differ.
Organism: Staphylococcus aureus

Oc1c(Cl)cc(Cl)cc1-c1[nH]c(Cl)c(Cl)c1Cl  MIC (microbial growth; ATCC29213 MSSA): 0.29 µM
COc1c(N2CC3CCCNC3C2)c(F)cc2c(=O)c(C(=O)OCc3cnc([N+](=O)[O-])s3)cn(C3CC3)c12 (stereo not drawn)  MIC (microbial growth; ATCC29213): 0.09 µM
CN[C@H](CC(C)C)C(=O)N[C@H]1C(=O)N[C@@H](CC(N)=O)C(=O)N[C@H]2C(=O)N[C@H]3C(=O)N[C@H](C(=O)N[C@H](C(=O)O)c4cc(O)cc(O)c4-c4cc3ccc4O)[C@H](O)c3ccc(c(Cl)c3)Oc3cc2cc(c3O[C@@H]2O[C@H](CO)[C@@H](O)[C@H](O)[C@H]2O[C@H]2C[C@](C)(N)[C@H](O)[C@H](C)O2)Oc2ccc(cc2Cl)[C@H]1O  MBC (microbial killing; ATCCBAA1717 MRSA): 1.95 µg/mL
O=c1ccc2nc3ccc(OCc4ccc([N+](=O)[O-])o4)cc3oc-2c1  MIC (microbial growth; 24 h): > 32 µg/mL
CN[C@H](CC(C)C)C(=O)N[C@H]1C(=O)N[C@@H](CC(N)=O)C(=O)N[C@H]2C(=O)N[C@H]3C(=O)N[C@H](C(=O)N[C@H](C(=O)O)c4cc(O)cc(O)c4-c4cc3ccc4O)[C@H](O)c3ccc(c(Cl)c3)Oc3cc2cc(c3O[C@@H]2O[C@H](CO)[C@@H](O)[C@H](O)[C@H]2O[C@H]2C[C@](C)(N)[C@H](O)[C@H](C)O2)Oc2ccc(cc2Cl)[C@H]1O  MBC (microbial killing; broth dilution; MRSA; drug-resistant strain): 0.67 µM
CO[C@@H]1[C@@H](OC(N)=O)[C@@H](O)[C@H](Oc2ccc3c(O)c(NC(=O)c4ccc(O)c(CC=C(C)C)c4)c(=O)oc3c2C)OC1(C)C  MIC (microbial growth; MRSA; drug-resistant strain, clinical isolate): 0.25 µg/mL
C[C@H]1COc2c(N3CCN(C)CC3)c(F)cc3c(=O)c(C(=O)O)cn1c23  MBC (microbial killing; ATCCBAA1717 MRSA): 0.48 µg/mL
COc1c(N2C[C@@H]3CCCN[C@@H]3C2)c(F)cc2c(=O)c(C(=O)O)cn(C3CC3)c12  MIC (microbial growth; ATCC29213): 0.07 µM
C[C@@H]1CN2c3c(cc4c(N5C(=O)OC[C@@H]5C)noc4c3F)CC3(C(=O)NC(=O)NC3=O)[C@H]2[C@H](C)O1  MIC (microbial growth; broth dilution; ATCC29213): 1 µg/mL
